Test results: ChEMBL document CHEMBL1127809, “Pentamidine congeners. 2. 2-butene-bridged aromatic diamidines and diimidazolines as potential anti-Pneumocystis carinii pneumonia agents” (1994)
“And” between values parts separate entries of the source, which are not always exact repeats. Equal entries are not always repeated.

Tests used:
Type in all cases: functional
[1] = tested on: Rattus norvegicus; test: In vivo anti-Pneumocystis carinii toxicity in rats administered intravenously at 10 mg/kg/day; 0 indicates no local, clinical, histologic toxicity
How it was run: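 Host toxicity in immunosuppressed PCP rats dosed iv daily for 2 weeks. Animals were observed daily for health and well-being. Liver and kidney were examined by light microscopy for pathologic changes. Scoring: 0 = no local, clinical or histologic toxicity; 1+ = all survived, some local injection-site toxicity; 2+ = most survived, some severe distress, clinical toxicity and histopathology; 3+ = acute toxicity or decline with <50% deaths; 4+ = ≥50% deaths.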

[2] = species on record: Rattus norvegicus; test: Anti-Pneumocystis carinii activity was measured as percentage of number of cysts counted per gram of lung tissue; design: concentration or dose not given beside the values
How it was run: (§1)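 Immunosuppressed rats with PCP; compound given by daily iv injection over 2 weeks at 10 mg/kg/day, or at 5 or 1 mg/kg/day where shown. Saline is the negative control and pentamidine the positive control. Cysts are counted per gram of lung tissue and expressed as % of the saline-treated control ± SE (n rats). Significance is given as P vs saline or vs pentamidine.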

[3] = tested on: Rattus norvegicus; test: Anti- Pneumocystis carinii activity was measured as percentage of number of cysts counted per gram of lung tissue at a dose of 1 mg/kg/day; how it was run: as §1
[4] = tested on: Rattus norvegicus; test: Anti- Pneumocystis carinii activity was measured as percentage of number of cysts counted per gram of lung tissue at a dose of 5.0 mg/kg/day; how it was run: as §1
[5] = tested on: Rattus norvegicus; test: Anti- Pneumocystis carinii activity was measured as percentage of number of cysts counted per gram of lung tissue at a dose of 10 mg/kg/day; how it was run: as §1
[6] = species on record: Rattus norvegicus; test: Anti- Pneumocystis carinii activity was measured as percentage of number of cysts counted per gram of lung tissue; how it was run: as §1

| SMILES | Toxicity ([1]; route intravenous) | Control [2] [%] | Toxicity [1] | also measured |
| --- | --- | --- | --- | --- |
| Cl.Cl.N=C(N)c1ccc(OC/C=C/COc2ccc(C(=N)N)cc2)cc1 | 0 | 0.67 |  |  |
| COc1cc(C2=NCCN2)ccc1OC/C=C/COc1ccc(C2=NCCN2)cc1OC.Cl.Cl |  | 1.5 | Toxic |  |
| C(=C\COc1ccc(C2=NCCN2)cc1)/COc1ccc(C2=NCCN2)cc1.Cl.Cl | 0 | 1.22 |  | Control [3]: 39.6%; Control [4]: 5.61%; Control [5]: 1.38% |
| Cl.Cl.N=C(N)c1ccc(OC/C=C\COc2ccc(C(=N)N)cc2)cc1 | 0 | 1.1 |  |  |
| COc1cc(C(=N)N)ccc1OC/C=C\COc1ccc(C(=N)N)cc1OC.Cl.Cl | 0 | 21.4 |  |  |
| C(=C/COc1ccc(C2=NCCN2)cc1)/COc1ccc(C2=NCCN2)cc1.Cl.Cl | 0 | 1.22 |  |  |
| COc1cc(C2=NCCN2)ccc1OC/C=C\COc1ccc(C2=NCCN2)cc1OC.Cl.Cl |  | 15.6 | Local toxicity |  |
| N=C(N)c1ccc(OCCCCCOc2ccc(C(=N)N)cc2)cc1 [PENTAMIDINE] | 2 |  |  | Control [6]: <5.31% and <4.95% |
| COc1cc(C(=N)N)ccc1OC/C=C/COc1ccc(C(=N)N)cc1OC.Cl |  | 35.5 | Local toxicity |  |
